This is an account of results in ChEMBL document CHEMBL4732088, “Identification and optimization of piperlongumine analogues as potential antioxidant and anti-inflammatory agents via activation of Nrf2” (Eur J Med Chem, 2021).

Assay [1] deals with PC-12. As to the kind of experiment: Protection against H2O2-induced mitochondrial dysfunction in rat PC12 cells assessed as change in mitochondrial membrane potential at 10 uM pretreated with compound followed by H2O2 addition by JC-1 staining based flow cytometry (reference value: 78.7 %). The format is functional. The essentials: (§1)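 Mitochondrial membrane potential in PC12 cells pretreated with compound (5, 10, 20 μM), then exposed to H₂O₂ (200 μM) or 6-OHDA (150 μM). JC-1 staining, red-to-green fluorescence shift read by flow cytometry. Mean ± SD, n = 3.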

Assay [2] relates to PC-12. As to the kind of experiment: Protection against H2O2-induced mitochondrial dysfunction in rat PC12 cells assessed as change in mitochondrial membrane potential at 5 uM pretreated with compound followed by H2O2 addition by JC-1 staining based flow cytometry (reference value: 78.7 %). The format is functional. The essentials:
as §1

Assay [3] relates to PC-12. As to the kind of experiment: Protection against 6-OHDA-induced apoptosis in rat PC12 cells assessed as early apoptotic cells at 10 uM incubated for 24 hrs by annexin V FITC/propidium iodide staining based flow cytometry (reference value: 19.2 %). Type of assay: functional.
The target in assay [4] is T1, Nuclear factor erythroid 2-related factor 2 (Mus musculus) (UniProt Q60795).
T1 sequence (whole entry): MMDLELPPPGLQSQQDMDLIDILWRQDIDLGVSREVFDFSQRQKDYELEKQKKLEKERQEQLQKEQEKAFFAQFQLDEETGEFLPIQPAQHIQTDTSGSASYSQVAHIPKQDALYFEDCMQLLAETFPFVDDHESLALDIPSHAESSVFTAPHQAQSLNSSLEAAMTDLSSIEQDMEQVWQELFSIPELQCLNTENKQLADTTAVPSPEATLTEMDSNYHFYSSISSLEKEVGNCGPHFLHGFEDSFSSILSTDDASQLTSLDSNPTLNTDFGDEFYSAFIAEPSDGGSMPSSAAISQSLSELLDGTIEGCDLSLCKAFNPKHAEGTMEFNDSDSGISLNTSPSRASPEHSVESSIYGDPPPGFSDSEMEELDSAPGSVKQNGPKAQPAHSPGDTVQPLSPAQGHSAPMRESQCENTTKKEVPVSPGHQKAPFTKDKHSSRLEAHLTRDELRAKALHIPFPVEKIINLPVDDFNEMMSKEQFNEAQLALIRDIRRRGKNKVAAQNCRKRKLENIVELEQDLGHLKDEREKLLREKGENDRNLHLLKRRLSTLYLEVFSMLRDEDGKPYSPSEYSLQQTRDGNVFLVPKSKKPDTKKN
Briefly: Activation of Nrf2 in mouse BV2 cells assessed as upregulation of GCLC protein expression after 24 hrs by Western blot analysis. The format is cell-based. As to conditions: BV-2, filed as activator, dose 5-20 µM. The essentials:
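BV2 microglia exposed to compound for 24 h over a concentration series; Nrf2, NQO1, HO-1, TrxR1, GCLM and GCLC protein levels read by Western blot.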

Assay [5] has as its system PC-12. As to the kind of experiment: Prevention of 6-OHDA-induced calcium overload in rat PC12 cells assessed as reduction in intracellular free calcium by measuring mean fluorescence intensity at 20 uM pretreated with compound followed by 6-OHDA addition measured after 24 hrs by Fluo-3AM based fluorescence assay (reference value: 6708.18%). Type of assay: functional.

Assay [6] deals with PC-12. Briefly: Neuroprotective activity against 6-OHDA-induced cell damage in rat PC12 cells preincubated for 24 hrs followed by 6-OHDA treatment by MTT assay. The format is functional, cell-based. As to conditions: dose 5-20 µM. In outline: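 PC12 cells pretreated 24 h with compound (5, 10, 20 μM), then H₂O₂ (200 μM) or 6-OHDA (150 μM); viability by MTT; mean ± SD, three independent experiments.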

The test system of assay [7] is PC-12. Briefly: Protection against 6-OHDA-induced apoptosis in rat PC12 cells assessed as viable cells at 10 uM incubated for 24 hrs by annexin V FITC/propidium iodide staining based flow cytometry (reference value: 72.0 %). Type of assay: functional. As to conditions: read-out: Activity.
Assay [8] addresses T2, Nuclear factor erythroid 2-related factor 2 (Rattus norvegicus) (UniProt O54968).
T2 sequence (whole entry): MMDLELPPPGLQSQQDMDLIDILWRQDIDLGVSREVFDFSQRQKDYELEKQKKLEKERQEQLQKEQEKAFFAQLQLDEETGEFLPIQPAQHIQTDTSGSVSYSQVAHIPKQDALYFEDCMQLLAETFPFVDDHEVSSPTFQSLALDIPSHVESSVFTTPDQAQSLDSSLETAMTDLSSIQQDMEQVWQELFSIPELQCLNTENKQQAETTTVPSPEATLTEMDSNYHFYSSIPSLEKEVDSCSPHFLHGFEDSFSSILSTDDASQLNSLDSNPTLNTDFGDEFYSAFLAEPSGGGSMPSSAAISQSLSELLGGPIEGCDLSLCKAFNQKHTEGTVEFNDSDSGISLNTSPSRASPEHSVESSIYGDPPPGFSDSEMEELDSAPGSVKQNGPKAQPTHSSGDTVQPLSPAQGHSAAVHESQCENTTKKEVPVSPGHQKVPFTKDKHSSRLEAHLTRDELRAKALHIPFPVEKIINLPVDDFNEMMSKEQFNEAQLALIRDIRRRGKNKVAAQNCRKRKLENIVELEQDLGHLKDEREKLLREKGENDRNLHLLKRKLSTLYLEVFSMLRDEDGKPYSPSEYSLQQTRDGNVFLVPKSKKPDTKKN
As to the kind of experiment: Activation of Nrf2 in rat PC12 cells assessed as increase in GCLC protein level after 24 hrs by Western blot analysis. Type of assay: cell-based. As to conditions: PC-12, filed as activator, dose 5-20 µM. The essentials: (§2)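 PC12 cells treated with compound for 24 h at rising concentrations; NQO1, HO-1, TrxR1, GCLM, GCLC protein detected by Western blot.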

Assay [9] concerns PC-12. As to the kind of experiment: Protection against H2O2-induced mitochondrial dysfunction in rat PC12 cells assessed as change in mitochondrial membrane potential loss at 20 uM pretreated with compound followed by H2O2 addition by JC-1 staining based flow cytometry (reference value: 21.3 %). Type of assay: functional. In outline: as §1
Assay [10] deals with PC-12. Briefly: Cytoprotective activity against 6-OHDA-induced neurotoxicity in rat PC12 cells assessed as reduction in LDH release at 5 to 20 uM preincubated for 24 hrs followed by 6-OHDA treatment by LDH assay. The format is functional, cell-based. As to conditions: dose 5-20 µM. The essentials:
(§3)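 PC12 cells pretreated with compound (5, 10, 20 μM) for 24 h, then H₂O₂ or 6-OHDA; membrane damage read as LDH leakage; mean ± SD of three independent experiments.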

For assay [11], the system named is PC-12. Briefly: Neuroprotective activity against 6-OHDA-induced cell damage in rat PC12 cells assessed as cell viability at 20 uM after 24 hrs by MTT assay (reference value: 45.23 +/- 4.37 %). Type of assay: functional. As to conditions: read-out: Activity.
For assay [12], the system named is PC-12. As to the kind of experiment: Cytoprotective activity against H2O2-induced neurotoxicity in rat PC12 cells assessed as reduction in LDH release at 5 to 20 uM preincubated for 24 hrs followed by H2O2 treatment by LDH assay. As to conditions: dose 5-20 µM. Type of assay: functional, cell-based. In outline: as §3
Assay [13] deals with PC-12. Briefly: Protection against H2O2-induced apoptosis in rat PC12 cells assessed as viable cells at 20 uM incubated for 24 hrs by annexin V FITC/propidium iodide staining based flow cytometry (reference value: 79.3 %). The format is functional. As to conditions: read-out: Activity.
The subject of assay [14] is PC-12. Briefly: Protection against 6-OHDA-induced mitochondrial dysfunction in rat PC12 cells assessed as change in mitochondrial membrane potential loss at 20 uM pretreated with compound followed by 6-OHDA addition by JC-1 staining based flow cytometry (reference value: 26.8 %). The format is functional. The essentials:
as §1

Assay [15] deals with T2, Nuclear factor erythroid 2-related factor 2 (Rattus norvegicus). Briefly: Activation of Nrf2 in rat PC12 cells assessed as increase in GCLM protein level after 24 hrs by Western blot analysis. Type of assay: cell-based. As to conditions: PC-12, filed as activator, dose 5-20 µM. The essentials:
as §2

The source made the active and inactive calls. The calls are words filed in the database; no cut-off is given here.

For `CCN(C)C(=O)N1CCN(C(=O)/C=C/c2ccc(F)cc2)C1=O`, the Activity in the assay on PC-12 [1] was 90.2%; in the assay on PC-12 [2] it was 86.7%; in the assay on PC-12 [3], 7.4%; in [4] it was “Dose-dependent effect”; in the assay on PC-12 [6], “Dose-dependent effect”; in assay [8] it was “Dose-dependent effect”. The Activity in the assay with PC-12 [9] is 7.2%; in the assay on PC-12 [14] it was 10.7%; in assay [15], “Dose-dependent effect”. In addition, the Flu intensity with PC-12 [5] was determined as 4161.82. Further, in the assay with PC-12 [7], the viability at 10 µM was determined as 85.4%. In addition, the result in the assay on PC-12 [10] and in the assay on PC-12 [12] was Active. For the same molecule, the viability at 20 µM in the assay with PC-12 [11] was 75.4%; in the assay on PC-12 [13], 93.7%.
